According to PMC10962649 (Journal of Food and Drug Analysis, 2024):
Marks after values point to notes of the source that are not given here.

How the values were obtained:
MRP2 [1] = biological target: MRP2 (Canis lupus familiaris, UniProt A0A8I3SCV5); assay: MRP2 activity: intracellular accumulation of GSMF; assay type: cell-based; details: MDCKII-WT cells
BCRP = biological target: T1, BCRP (Homo sapiens, UniProt Q9UNQ0); details: concentrations of 12.5–100 μM; cited from earlier work
T1 sequence (Q9UNQ0 1-655): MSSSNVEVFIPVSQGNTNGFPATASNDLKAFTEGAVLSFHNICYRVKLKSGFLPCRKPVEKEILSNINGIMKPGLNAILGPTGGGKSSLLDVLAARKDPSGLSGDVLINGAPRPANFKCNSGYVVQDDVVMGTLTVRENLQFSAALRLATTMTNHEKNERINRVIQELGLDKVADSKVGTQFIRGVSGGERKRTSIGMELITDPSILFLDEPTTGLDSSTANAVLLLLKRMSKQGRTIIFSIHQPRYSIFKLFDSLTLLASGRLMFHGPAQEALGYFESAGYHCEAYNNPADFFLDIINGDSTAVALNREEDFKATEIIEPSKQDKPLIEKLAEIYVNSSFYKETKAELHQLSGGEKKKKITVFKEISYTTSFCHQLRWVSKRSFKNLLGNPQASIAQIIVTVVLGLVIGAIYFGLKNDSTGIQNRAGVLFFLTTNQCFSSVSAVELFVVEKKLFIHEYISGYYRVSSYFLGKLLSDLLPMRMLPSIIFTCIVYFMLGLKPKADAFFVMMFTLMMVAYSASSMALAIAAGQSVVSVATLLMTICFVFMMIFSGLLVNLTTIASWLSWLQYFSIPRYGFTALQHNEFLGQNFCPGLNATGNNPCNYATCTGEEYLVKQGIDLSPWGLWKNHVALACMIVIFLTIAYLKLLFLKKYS

MDCKII-WT cells = assay: MTT assay for cell viability, MDCKII-WT cells; assay type: cell-based, canine; details: 150 μM, MDCKII-WT cells (data not shown)
Procedure, shortened: (§1)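 MDCKII cells (wild-type or BCRP-overexpressing, from the Netherlands Cancer Institute) were grown in DMEM with 10% FBS and 1% penicillin-streptomycin-glutamine at 37 °C under 5% CO₂. Viability after exposure to test agents was measured by MTT assay, following a cited method with minor modification.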

MDCKII-BCRP cells = assay: MTT assay for cell viability, MDCKII-BCRP cells; assay type: cell-based, canine; details: 100 μM, MDCKII-BCRP cells (data not shown)
Procedure, shortened: as §1

[2] = Pharmacokinetics of oral MTX in rats alone and coadministered with MOC; assay type: in vivo, Sprague–Dawley rats
Procedure, shortened: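 Groups were dosed orally and in parallel: MTX 5.0 mg/kg with an equal volume of water (n = 6), or with decoction given 0.5 h earlier. Rats were fasted overnight. Tail-vein blood (0.5 mL) was drawn at 0.25–48 h, and serum MTX was measured by fluorescence polarization immunoassay using the kit calibration. AUC0-t was derived by noncompartmental analysis.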

[3] = Mortality of rats observed during the pharmacokinetic study; assay type: in vivo, Sprague–Dawley rats; details: oral MTX 5.0 mg/kg alone or coadministered with MOC (three groups)
Procedure, shortened: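 Male Sprague–Dawley rats (350–450 g) were fasted overnight with water allowed, and food was returned 3 h after dosing. They received oral MTX 5.0 mg/kg, given alone with water or 0.5 h after oral decoction at 2.0 or 4.0 g/kg. A fourth group got 2.0 g/kg thrice daily for 2 days before MTX. Deaths were noted over the 48-h sampling period.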

MRP2 [4] = biological target: MRP2 (Homo sapiens, UniProt Q92887); assay type: cell-based; details: MDCKII-MRP2 cells, 100 μM spiked in blank serum, Fig. 3(C)
Sequence of MRP2 (Homo sapiens, UniProt Q92887) (Q92887 whole entry): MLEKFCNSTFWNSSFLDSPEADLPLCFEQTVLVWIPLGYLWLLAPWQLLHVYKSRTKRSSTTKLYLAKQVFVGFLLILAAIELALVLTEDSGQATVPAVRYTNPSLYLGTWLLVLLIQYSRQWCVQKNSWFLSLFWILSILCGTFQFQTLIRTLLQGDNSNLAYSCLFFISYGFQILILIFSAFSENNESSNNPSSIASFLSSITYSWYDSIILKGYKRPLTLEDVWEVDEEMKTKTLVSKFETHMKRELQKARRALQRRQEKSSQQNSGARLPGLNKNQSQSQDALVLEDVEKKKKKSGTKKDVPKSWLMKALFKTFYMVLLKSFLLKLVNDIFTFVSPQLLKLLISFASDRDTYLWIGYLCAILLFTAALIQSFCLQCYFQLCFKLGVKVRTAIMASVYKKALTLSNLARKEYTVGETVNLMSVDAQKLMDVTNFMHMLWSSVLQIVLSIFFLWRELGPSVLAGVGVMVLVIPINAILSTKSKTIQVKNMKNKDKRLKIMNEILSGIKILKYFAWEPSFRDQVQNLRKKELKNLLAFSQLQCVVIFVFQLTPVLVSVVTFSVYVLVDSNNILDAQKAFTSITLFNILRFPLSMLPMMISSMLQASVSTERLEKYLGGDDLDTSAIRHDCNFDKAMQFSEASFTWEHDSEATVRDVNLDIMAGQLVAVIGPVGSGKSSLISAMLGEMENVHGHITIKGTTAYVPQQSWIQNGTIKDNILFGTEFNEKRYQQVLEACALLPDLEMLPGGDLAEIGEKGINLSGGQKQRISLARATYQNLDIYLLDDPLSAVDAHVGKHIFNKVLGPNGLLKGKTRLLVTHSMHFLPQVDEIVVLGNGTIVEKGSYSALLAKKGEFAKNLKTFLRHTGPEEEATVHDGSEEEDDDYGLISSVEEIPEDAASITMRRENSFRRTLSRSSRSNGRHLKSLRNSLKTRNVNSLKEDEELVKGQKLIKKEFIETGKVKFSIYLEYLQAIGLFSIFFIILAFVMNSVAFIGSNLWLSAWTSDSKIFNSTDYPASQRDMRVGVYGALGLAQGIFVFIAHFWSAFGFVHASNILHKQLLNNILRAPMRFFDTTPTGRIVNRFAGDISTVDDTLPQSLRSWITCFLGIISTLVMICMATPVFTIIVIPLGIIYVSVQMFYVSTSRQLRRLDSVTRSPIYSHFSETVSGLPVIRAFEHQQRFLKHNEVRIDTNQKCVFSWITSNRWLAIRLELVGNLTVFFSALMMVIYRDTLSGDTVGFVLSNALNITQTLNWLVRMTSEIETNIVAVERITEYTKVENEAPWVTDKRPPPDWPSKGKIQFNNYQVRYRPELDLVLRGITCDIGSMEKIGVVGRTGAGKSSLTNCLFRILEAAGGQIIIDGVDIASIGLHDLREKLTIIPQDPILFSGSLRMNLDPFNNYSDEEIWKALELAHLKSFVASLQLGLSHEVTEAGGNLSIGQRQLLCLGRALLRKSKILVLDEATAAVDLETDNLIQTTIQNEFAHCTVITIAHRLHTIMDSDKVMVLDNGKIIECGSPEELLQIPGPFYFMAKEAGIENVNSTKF

[5] = 50 μM, MN/HK experiment, Fig. 3(B)

Sequence of MRP2 (Canis lupus familiaris, UniProt A0A8I3SCV5) (A0A8I3SCV5 1-1544): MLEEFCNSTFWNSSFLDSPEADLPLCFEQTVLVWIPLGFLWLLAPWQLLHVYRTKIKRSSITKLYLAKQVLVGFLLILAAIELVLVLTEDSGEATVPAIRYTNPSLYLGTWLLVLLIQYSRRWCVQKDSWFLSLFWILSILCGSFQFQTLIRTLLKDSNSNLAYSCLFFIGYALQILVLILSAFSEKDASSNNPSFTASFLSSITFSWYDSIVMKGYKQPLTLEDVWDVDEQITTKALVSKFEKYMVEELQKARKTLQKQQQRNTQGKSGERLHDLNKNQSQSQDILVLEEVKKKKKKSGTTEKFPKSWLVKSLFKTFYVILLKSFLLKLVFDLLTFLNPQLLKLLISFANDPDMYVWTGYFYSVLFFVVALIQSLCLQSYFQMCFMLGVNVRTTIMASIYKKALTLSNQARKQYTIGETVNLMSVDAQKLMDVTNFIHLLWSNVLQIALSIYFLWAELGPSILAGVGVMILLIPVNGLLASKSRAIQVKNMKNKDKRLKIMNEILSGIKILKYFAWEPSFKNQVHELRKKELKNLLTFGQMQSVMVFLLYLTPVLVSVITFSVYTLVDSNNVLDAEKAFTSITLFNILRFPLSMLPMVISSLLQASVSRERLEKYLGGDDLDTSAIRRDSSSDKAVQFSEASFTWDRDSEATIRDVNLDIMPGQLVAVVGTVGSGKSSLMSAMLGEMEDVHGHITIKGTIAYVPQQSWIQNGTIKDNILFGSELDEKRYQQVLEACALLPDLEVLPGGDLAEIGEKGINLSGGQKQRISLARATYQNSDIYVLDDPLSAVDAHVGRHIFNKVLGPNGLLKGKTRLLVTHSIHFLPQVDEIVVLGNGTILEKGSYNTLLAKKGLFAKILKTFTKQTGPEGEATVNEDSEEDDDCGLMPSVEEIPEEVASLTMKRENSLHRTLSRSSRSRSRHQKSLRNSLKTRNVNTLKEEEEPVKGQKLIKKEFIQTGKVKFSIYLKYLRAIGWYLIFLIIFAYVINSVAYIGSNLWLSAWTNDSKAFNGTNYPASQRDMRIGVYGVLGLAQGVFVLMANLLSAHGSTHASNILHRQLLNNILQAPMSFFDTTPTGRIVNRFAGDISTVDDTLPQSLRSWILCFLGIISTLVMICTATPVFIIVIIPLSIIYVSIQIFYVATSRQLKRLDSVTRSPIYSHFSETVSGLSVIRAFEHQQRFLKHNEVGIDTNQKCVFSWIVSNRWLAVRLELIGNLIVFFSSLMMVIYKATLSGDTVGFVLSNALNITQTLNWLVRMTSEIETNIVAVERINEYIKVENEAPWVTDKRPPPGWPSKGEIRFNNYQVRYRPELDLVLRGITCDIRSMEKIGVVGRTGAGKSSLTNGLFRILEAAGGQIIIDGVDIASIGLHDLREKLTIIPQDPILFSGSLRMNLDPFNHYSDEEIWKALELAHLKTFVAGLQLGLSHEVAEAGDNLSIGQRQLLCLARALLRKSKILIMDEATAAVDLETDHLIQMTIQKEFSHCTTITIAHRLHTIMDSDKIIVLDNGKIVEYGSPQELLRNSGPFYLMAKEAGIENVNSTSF

Structure (SMILES)	Increase of intracellular accumulation of GSMF (MRP2 [1]; 25 μM, MN/HK experiment, Fig. 3(B))	Increase of intracellular accumulation of GSMF (MRP2 [1]; [5])	Effect on BCRP (BCRP)	Effect on cell viability (MTT) (MDCKII-WT cells)	Effect on cell viability (MTT) (MDCKII-BCRP cells)	AUC0-t of MTX ([2]; oral MTX 5.0 mg/kg + water (MTX alone), n = 6, mean ± S.E.)	AUC0-t of MTX ([2]; oral MTX 5.0 mg/kg, MOC 2.0 g/kg thrice daily for 2 days, 7th dose 0.5 h before MTX, n = 5, mean ± S.E.)	AUC0-t of MTX ([2]; oral MTX 5.0 mg/kg, single dose MOC 2.0 g/kg 0.5 h before MTX, n = 6, mean ± S.E.)	AUC0-t of MTX ([2]; oral MTX 5.0 mg/kg, single dose MOC 4.0 g/kg 0.5 h before MTX, n = 6, mean ± S.E.)	Mortality of rats during the pharmacokinetic study [3]	Increase of intracellular accumulation of GSMF (MRP2 [1]; 50 μM, positive control in MOC experiment, Fig. 3(A))	Increase of intracellular accumulation of GSMF (MRP2 [4])
C=CCc1ccc(O)c(-c2ccc(O)c(CC=C)c2)c1 [HK, honokiol]	34%	75%	significantly inhibited	no toxic effects	no toxic effects	–	–	–	–	–	–	–
C=CCc1ccc(O)c(-c2cc(CC=C)ccc2O)c1 [MN, magnolol]	–	137%	significantly inhibited	no toxic effects	no toxic effects	–	–	–	–	–	–	–
CN(Cc1cnc2nc(N)nc(N)c2n1)c1ccc(C(=O)N[C@@H](CCC(=O)O)C(=O)O)cc1 [MTX, Methotrexate]	–	–	–	–	–	44.6 ± 5.0^a μmol·min·mL^−^1	250.2 ± 31.2 μmol·min·mL^−^1	201.5 ± 39.2 μmol·min·mL^−^1	206.8 ± 35.9 μmol·min·mL^−^1	all survived very well	–	–
CN(C)C(=O)CCSC(SCCC(=O)O)c1cccc(/C=C/c2ccc3ccc(Cl)cc3n2)c1 (centres unmarked) [MK 571, reference compound]	–	331%	–	–	–	–	–	–	–	–	203%	72%
